ChEMBL document CHEMBL1944576, “Synthesis and antiplasmodial evaluation of novel chromeno[2,3-b]chromene derivatives” (Bioorg Med Chem, 2012)

Key:
Plasmodium falciparum = experiment: Antiplasmodial activity against chloroquine-sensitive ring-stage Plasmodium falciparum 3D7 assessed as [3H]hypoxanthine incorporation after 48 hrs by liquid scintillation counter; type: functional, organism-based
In short: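 Ring-stage 3D7-infected erythrocytes at 0.5% parasitemia, 2.5% hematocrit, in triplicate wells with serial compound dilutions. After 48 h under standard culture conditions, 0.5 µCi [3H]-hypoxanthine was added per well and culture continued a further 24 h. Harvested cells counted by scintillation. Inhibition was taken against matched 0.5% DMSO controls. IC50 was obtained by linear interpolation, as the mean of two independent triplicate experiments.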

[1] = Cytotoxicity against human NFF assessed as growth inhibition at 100 uM after 3 days by sulforhodamine B assay; type: cell-based; details: NFF cells, read-out: GI
[2] = Cytotoxicity against human NFF assessed as growth inhibition at 50 uM after 3 days by sulforhodamine B assay; type: cell-based; details: NFF cells, read-out: GI
NFF = experiment: Cytotoxicity against human NFF assessed as growth inhibition after 3 days by sulforhodamine B assay; type: cell-based; details: 72 h
In short: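 NFF cells were kept in log phase in RPMI 1640 with 10% FCS and 1% streptomycin at 37 °C, 5% CO2. They were seeded at 3000/well and grown 24 h before treatment. Compounds went in as DMSO solutions diluted in medium, with DMSO ≤1% and DMSO-matched controls. After 3 days cells were PBS-washed and fixed in methylated spirits. Total protein was measured by sulforhodamine B, in triplicate across three independent experiments.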

Row | SMILES | IC50 (Plasmodium falciparum) | inhibition at 72 h, 100 µM [1] | inhibition at 72 h, 50 µM [2] | IC50 (NFF)
1 | COc1cccc2c1C[C@@H]1[C@H](/C=C/c3ccc(Br)cc3)c3c(OC)cccc3O[C@]1(c1ccc(Br)cc1)O2 | 39.8 µM | 38% | – | –
2 | COc1cccc2c1C[C@@H]1[C@H](/C=C/c3ccc(Cl)cc3)c3c(OC)cccc3O[C@]1(c1ccc(Cl)cc1)O2 | 8.3 µM | 83.6% | – | –
3 | COc1ccc(/C=C/[C@@H]2c3c(OC)cccc3O[C@]3(c4ccc(OC)cc4)Oc4cccc(OC)c4C[C@H]23)cc1 | 8.2 µM | 54.6% | – | –
4 | COc1cccc2c1C[C@@H]1[C@H](/C=C/c3ccc(C)cc3)c3c(OC)cccc3O[C@]1(c1ccc(C)cc1)O2 | 6.8 µM | 60.1% | – | –
5 | COc1ccc2c(c1)C[C@@H]1[C@H](/C=C/c3ccccc3)c3cc(OC)ccc3O[C@]1(c1ccccc1)O2 | 10.2 µM | 51.4% | – | –
6 | COc1ccc2c(c1)C[C@@H]1[C@H](/C=C/c3ccc(Br)cc3)c3cc(OC)ccc3O[C@]1(c1ccc(Br)cc1)O2 | 17.2 µM | 51% | – | –
7 | COc1ccc2c(c1)C[C@@H]1[C@H](/C=C/c3ccc(Cl)cc3)c3cc(OC)ccc3O[C@]1(c1ccc(Cl)cc1)O2 | 35.6 µM | 40.4% | – | –
8 | COc1ccc2c(c1)C[C@@H]1[C@H](/C=C/c3ccc(C)cc3)c3cc(OC)ccc3O[C@]1(c1ccc(C)cc1)O2 | 8.9 µM | 40% | – | –
9 | COc1cccc2c1C[C@@H]1[C@H](/C=C/c3ccccc3)c3c(OC)cccc3O[C@]1(c1ccccc1)O2 | 17.3 µM | 48.6% | – | –
10 | COc1cc(OC)c2c(c1OC)O[C@@H](c1ccccc1)[C@H]1[C@@H]2Oc2c(OC)c(OC)cc(OC)c2[C@@H]1/C=C/c1ccccc1 (relative stereo) | 3.9 µM | – | 46.9% | –
11 | CCN(CC)CCCC(C)Nc1ccnc2cc(Cl)ccc12 (stereo unspecified) [CHLOROQUINE] | – | – | – | 34 µM
